The results in this text go back to ChEMBL document CHEMBL2406982, “Structure-activity relationships of new cyanothiophene inhibitors of the essential peptidoglycan biosynthesis enzyme MurF” (Eur J Med Chem, 2013).

As usually defined, the MIC is the least concentration at which growth counts as inhibited. Higher therefore signals a less susceptible organism. In general, IC50 refers to the concentration needed to halve the response being measured.

Molecules are shown by their SMILES. ≈ marks a conversion by molar mass, not a printed value. Calls of active or inactive are those of the source. No cut-off for these calls is given here.

In assay [1] the test system is Streptococcus pneumoniae. Put plainly: Antimicrobial activity against Streptococcus pneumoniae R6 by broth microdilution method. Format: functional. Put shortly: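 MIC by CLSI broth microdilution in Mueller-Hinton broth supplemented with 5% (v/v) lysed horse blood.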
Assay [2] deals with Staphylococcus aureus. In words: Inhibition of Staphylococcus aureus MurF using D-Ala-D-Ala/UMtri-L-Lys as substrate assessed as residual activity at 100 uM after 15 mins by Malachite green method. In short, it runs like this: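 S. aureus MurF, purified, assayed in 50 mM Hepes pH 8.0 with 20 mM MgCl2 and 0.005% Triton X-114, with D-Ala-D-Ala, UMtri-L-Lys and ATP. Compound was in DMSO (5% v/v final). After 15 min at 37 °C, Biomol reagent was added and A650 was read 5 min later. Duplicates were run. Residual activity was relative to 5% DMSO controls. IC50 was read as 50% residual activity across seven concentrations.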

Assay [3] has as its system Escherichia coli. In words: Inhibition of Escherichia coli MurF using D-Ala-D-Ala/UMtri-mDAP as substrate assessed as residual activity at 100 uM after 15 mins by Malachite green method. Put shortly: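 Purified E. coli MurF in 50 mM Hepes pH 8.0, 50 mM MgCl2, 0.005% Triton X-114, with D-Ala-D-Ala, UMtri-mDAP and ATP. Compound was added in DMSO (final 5% v/v). Mixtures were incubated 15 min at 37 °C, quenched with Biomol reagent, and absorbance was read at 650 nm after 5 min. Runs were in duplicate. Residual activity was taken versus DMSO-only controls. IC50 came from residual activity at seven concentrations.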

A short description of assay [4]: Inhibition of Streptococcus pneumoniae MurF using D-Ala-D-Ala/UMtri-L-Lys as substrate after 15 mins by Malachite green method. Put shortly:
(§1)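 Purified S. pneumoniae MurF in 50 mM Hepes pH 8.0, 50 mM MgCl2, 0.005% Triton X-114, with D-Ala-D-Ala, UMtri-L-Lys and ATP. Compound was added in DMSO (5% v/v final). Reactions ran 15 min at 37 °C, were stopped with Biomol malachite green reagent, and A650 was measured after 5 min. Runs were in duplicate. Residual activity was versus DMSO controls. IC50 was from seven concentrations.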

The nature of assay [5]: Inhibition of Streptococcus pneumoniae MurF.
Assay [6] deals with Staphylococcus aureus. Put plainly: Antimicrobial activity against Staphylococcus aureus SH1000 by broth microdilution method. Format: functional, organism-based. Put shortly:
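MIC by broth microdilution in Mueller-Hinton broth following CLSI guidelines.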
(Broth dilution looks for growth in wells or tubes with falling amounts of substance.)

Assay [7] relates to Escherichia coli. Put plainly: Antimicrobial activity against Escherichia coli AB734 by broth microdilution method. Format: functional, organism-based. In short, it runs like this: (§2)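 Broth microdilution MIC per CLSI guidelines in Mueller-Hinton broth. E. coli 1411 and AB734 were also tested with added polymyxin B nonapeptide to permeabilise the outer membrane.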
Assay [8] deals with Escherichia coli. Put plainly: Antimicrobial activity against Escherichia coli 1411 by broth microdilution method. The class given is functional, organism-based. Put shortly:
as §2

In assay [9] the test system is Streptococcus pneumoniae. Put plainly: Inhibition of Streptococcus pneumoniae MurF using D-Ala-D-Ala/UMtri-L-Lys as substrate assessed as residual activity at 100 uM after 15 mins by Malachite green method. Put shortly:
as §1

`N#Cc1c(NC(=O)c2cc(S(=O)(=O)N3CCOCC3)c(Cl)cc2Cl)sc2c1CCCC2` returned an MIC with Streptococcus pneumoniae [1] of 64 µg/mL (≈ 128 µM). Moreover, the results for the Activity in the assay with Staphylococcus aureus [2] and in the assay on Escherichia coli [3] were 107% and 100%, respectively. Besides, the concentration for half-maximal inhibition (IC50) in assay [4] amounted to 4000 nM; in [5], 1000 nM.
`N#Cc1c(NC(=O)c2cc(S(=O)(=O)N3CCOCC3)c(Cl)cc2Cl)sc2c1CCN(c1ccc([N+](=O)[O-])cc1)C2`: in the assay on Streptococcus pneumoniae [1], the MIC was above 128 µg/mL. Further, the result with Staphylococcus aureus [6], in the assay on Escherichia coli [7] and with Escherichia coli [8] was inactive. The Activity with Staphylococcus aureus [2] came to 83%; in the assay with Escherichia coli [3], 74%; with Streptococcus pneumoniae [9] it was 80%.
Consider `N#Cc1c(NC(=O)c2cc(S(=O)(=O)N3CCSC3)c(Cl)cc2Cl)sc2c1CCCC2`, for which, in the assay with Streptococcus pneumoniae [1], the minimum inhibitory concentration (MIC) was above 128 µg/mL. Besides, the outcome in the assay on Staphylococcus aureus [6], with Escherichia coli [7] and in the assay with Escherichia coli [8] was inactive. For the same molecule, the Activity is 85% in the assay on Staphylococcus aureus [2], 104% in the assay with Escherichia coli [3] and 66% in the assay on Streptococcus pneumoniae [9].
In the case of `N#Cc1c(NC(=O)c2cc(S(=O)(=O)N3CCOCC3)c(Cl)cc2Cl)sc2c1CC[C@@H](c1ccc(O)cc1)C2`, half-maximal inhibition in assay [5] (IC50) required 22 nM.
